The results in this text go back to ChEMBL document CHEMBL1240465, “Prenylflavonoids and prenyl/alkyl-phloroacetophenones: synthesis and antitumour biological evaluation” (Eur J Med Chem, 2010).

What all share (assay type): functional, cell-based
For one test, the system named is HeLa. Nature of the test: Cytotoxicity against human HeLa cells after 72 hrs by XTT assay. In short, it runs like this: (§1)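 Cells grown in DMEM (A549, HT-29, HeLa) or RPMI1640 (HL-60), both with 10% heat-inactivated fetal bovine serum, were exposed to compound across a concentration range for 72 h at 37 °C in humidified air/CO₂ (19/1), then read by XTT. Measurements were in triplicate. IC50 is the concentration giving 50% proliferation inhibition versus untreated controls, reported as mean ± S.D. of three independent determinations.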
In general terms: Tetrazolium dyes change colour on reduction, which living cells bring about.

The next test concerns A549. As to the kind of experiment: Cytotoxicity against human A549 cells after 72 hrs by XTT assay. The following applies: A549, 72 h. In a few lines:
as §1

Another test has as its system HT-29. Nature of the test: Cytotoxicity against human HT-29 cells after 72 hrs by XTT assay. The following applies: HT-29, 72 h. In short, it runs like this:
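Cells grown in DMEM (A549, HT-29, HeLa) or RPMI1640 (HL-60), both with 10% heat-inactivated fetal bovine serum, were exposed to compound across a concentration range for 72 h at 37 °C in humidified air/CO₂ (19/1), then read by XTT. Measurements were in triplicate.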

The test system of another test is HL-60. Nature of the test: Cytotoxicity against human HL60 cells after 72 hrs by XTT assay. The following applies: HL-60, 72 h. In a few lines:
as §1

Molecules are shown by their SMILES. pIC50: −log10 of the molar value. Where only a bound is given, the exact number is not on record here.

As to `CC(=O)c1c(O)cc(OC/C=C(\C)CC/C=C(\C)CCC=C(C)C)cc1O`, the pIC50 (usually −log10 of the IC50, conventionally taken in molar units) in the test on HeLa is 4.54; with A549 it was 4.49; in the test with HT-29, 4.51; in the test on HL-60 it was 4.49.
Turning to `CC(=O)c1c(O)cc2c(c1O)CCC(C)(CC/C=C(\C)CCC=C(C)C)O2` (stereo not drawn), the negative logarithm of the IC50 (pIC50) was 4.52 in the test with HeLa, less than 4.00 in the test with A549, less than 4.00 in the test on HT-29 and 4.51 in the test on HL-60.
On to `CC(=O)c1ccc(C)cc1O`, for which the negative-log IC50 (pIC50) with HeLa, in the test on A549, in the test on HT-29 and in the test on HL-60 was less than 4.00 throughout.
In the case of `CCCCCCCC/C=C\CCCCCCCCc1c(O)cc(O)c(C(C)=O)c1O`, the negative logarithm of the IC50 (pIC50) in the test on HeLa, with A549, in the test with HT-29 and with HL-60 was less than 4.00 in each case.
Turning to `CC(=O)c1c(O)cc(O)cc1O` [2,4,6-TRIHYDROXYACETOPHENONE], the negative logarithm of the IC50 (pIC50) in the test on HeLa, in the test with A549, with HT-29 and in the test on HL-60 was less than 4.00 each time.
On to `CC(=O)c1c(O)c(CC=C(C)C)c(O)c(CC=C(C)C)c1O`, for which the pIC50 with HeLa, with A549, in the test with HT-29 and with HL-60 was less than 4.00 each time.
For the compound `CC(=O)c1c(O)cc(O)cc1OC/C=C(\C)CC/C=C(\C)CCC=C(C)C`, the negative logarithm of the IC50 (pIC50) in the test on HeLa is 4.51; with A549, 4.49; with HT-29 it was 4.54; in the test with HL-60, 4.51.
As to `COc1cc(O)c(C(C)=O)c(OC)c1` [XANTHOXYLIN], the negative-log IC50 (pIC50) with HeLa, with A549, in the test with HT-29 and in the test with HL-60 was less than 4.00 in each case.
As for `CC(=O)c1c(O)c(C/C=C(\C)CCC=C(C)C)c(O)c(C/C=C(\C)CCC=C(C)C)c1O`, the pIC50 in the test on HeLa was 4.51; with A549 it was 4.49; with HT-29 it was 4.70; in the test on HL-60 it was 4.72.
With `CCCCCCCC/C=C\CCCCCCCCOc1cc(O)c(C(C)=O)c(O)c1`, the pIC50 in the test with HeLa is 4.51; with A549, 4.51; in the test with HT-29 it was 4.51; in the test with HL-60, 4.49.
With `CCCCCCCCCCCCCCCCCCOc1cc(O)cc(O)c1C(C)=O`, the pIC50 in the test with HeLa, in the test on A549, in the test on HT-29 and in the test with HL-60 was less than 4.00 each time.
As to `CCCCCCCC/C=C\CCCCCCCCOc1cc(O)cc(O)c1C(C)=O`, the negative logarithm of the IC50 (pIC50) is 4.51 in the test on HeLa, less than 4.00 in the test on A549, less than 4.00 in the test on HT-29 and 4.49 with HL-60.
As for `CC(=O)c1c(OC/C=C(\C)CC/C=C(\C)CCC=C(C)C)cc(O)c(C/C=C(\C)CC/C=C(\C)CCC=C(C)C)c1O`, the pIC50 in the test on HeLa was less than 4.00; with A549, less than 4.00; in the test with HT-29, less than 4.00; in the test with HL-60, 4.49.
In the case of `CCCCCCCCCCCCCCCCCCOc1cc(O)c(C(C)=O)c(O)c1`, the pIC50 with HeLa, in the test on A549, in the test with HT-29 and in the test with HL-60 was less than 4.00 throughout.
`CC(=O)c1c(O)cc(O)c(C/C=C(\C)CC/C=C(\C)CCC=C(C)C)c1O`: the negative logarithm of the IC50 (pIC50) with HeLa was 4.89; in the test with A549 it was 4.66; in the test with HT-29, 4.74; with HL-60, 4.85.
The corresponding values for `CC(=O)c1c(O)cc(OCC=C(C)C)cc1O` are 4.52, less than 4.00, 4.51 and 4.49.
Take `C=C1CC[C@H]2C(C)(C)CCC[C@]2(C)[C@H]1CC/C(C)=C/COc1cc(O)c2c(=O)c(OC/C=C(\C)CC[C@H]3C(=C)CC[C@H]4C(C)(C)CCC[C@]34C)c(-c3ccc(O)cc3)oc2c1`: the pIC50 with HeLa, in the test with A549 and with HT-29 was less than 4.00 each time.
`CC(=O)c1c(O)cc(O)c(C/C=C(\C)CCC=C(C)C)c1O`: the pIC50 in the test on HeLa is 4.68; in the test on A549, 4.70; with HT-29, 4.72; in the test with HL-60, 4.72.
Consider `CCCCCCCC/C=C\CCCCCCCCOc1cc(O)c(C(C)=O)c(OCCCCCCCC/C=C\CCCCCCCC)c1`, for which the negative logarithm of the IC50 (pIC50) in the test with HeLa, with A549, with HT-29 and with HL-60 was less than 4.00 in each case.
For the compound `CCCCCCCCCCCCCCCCCCc1c(O)cc(O)c(C(C)=O)c1O`, the pIC50 was 4.55 in the test on HeLa, 4.49 in the test on A549, 4.59 with HT-29 and 4.51 in the test on HL-60.
Regarding `C=C1CC[C@H]2C(C)(C)CCC[C@]2(C)[C@H]1CC/C(C)=C/COc1c(-c2ccc(OC)cc2)oc2cc(O)cc(O)c2c1=O`, the values for the negative-log IC50 (pIC50) with HeLa, in the test with A549 and in the test on HT-29 were 4.52, 4.52 and 4.49, respectively.
`CC(=O)c1c(O)cc(O)c(CC=C(C)C)c1O`: the pIC50 is 4.55 in the test on HeLa, 4.54 with A549, 4.52 with HT-29 and 4.49 with HL-60.
With `CC(=O)c1c(O)c2c(c3c1OC(C)(C)CC3)OC(C)(C)CC2`, the pIC50 in the test on HeLa is less than 4.00; with A549, less than 4.00; in the test with HT-29 it was 4.49; with HL-60 it was 4.51.
On to `CC(=O)c1c(O)cc2c(c1O)CCC(C)(C)O2`, for which the negative logarithm of the IC50 (pIC50) with HeLa, in the test on A549, with HT-29 and in the test with HL-60 was less than 4.00 each time.
For `CC(=O)c1c(O)cc(O)c2c1OC(C)(C)CC2`, the negative logarithm of the IC50 (pIC50) in the test with HeLa, with A549, in the test on HT-29 and with HL-60 was less than 4.00 in each case.
In the case of `CC(=O)c1c(O)cc(O)cc1OCC=C(C)C`, the negative logarithm of the IC50 (pIC50) in the test with HeLa, in the test with A549, with HT-29 and with HL-60 was less than 4.00 throughout.
For the compound `C=C1CC[C@H]2C(C)(C)CCC[C@]2(C)[C@H]1CC/C(C)=C/Cc1c(O)cc(O)c2c(=O)c(O)c(-c3ccc(O)cc3)oc12`, the pIC50 is 4.52 in the test with HeLa, 4.49 in the test with A549 and 4.54 with HT-29.
For the compound `O=c1c(O)c(-c2ccc(O)cc2)oc2cc(O)cc(O)c12` [KAEMPFEROL], the negative-log IC50 (pIC50) in the test on HeLa, in the test with A549 and in the test with HT-29 was less than 4.00 in each case.
